Shown are actives, neighbours in structure and some others; about 5.8% of the full set was active somewhere.
KDM4C inh – inhibitors of human demethylase GASC-1 KDM4C. Q9H3R0. GST-KDM4C 2-372, H3K9me3 peptide, LANCE TR-FRET. inhibition, % at 12.5 µM. 96,000 compounds, 0.15% hits. AID 720574;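 active = mean replicate inhibition above about 25%, with at least 55% of replicates also reaching it, limit read from the data, passing the limit was not always enough; inconclusive = only one of those two conditions met; inactive = neither condition met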
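reagent = H3K9me3 peptide substrate, Fe(II), 2-oxoglutarate | system = GST-tagged GASC-1 (JMJD2C) catalytic fragment, aa 2-372 | amount = enzyme final amount 10 nM | read-out = Fall in 671/618 emission ratio as inhibition | medium = HEPES buffer, pH 7.5, plus ascorbate | schedule = 30 min reaction, 60 min detection, RT | measured by = LANCE TR-FRET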
T cruzi growth-1 – inhibitors of T. cruzi proliferation. T. cruzi beta-gal in NIH3T3, GalScreen luminescence, 90 h. 77,000 compounds, 5.9% hits. inhibition, % at 8.34 µM;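 active = mean inhibition above about 93%, with at least 55% of replicates each passing it, limit read from the data, passing the limit was not always enough; inconclusive = only one of those two conditions holds; inactive = neither condition holds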
Pf Dd2 inh – blocks growth of Plasmodium falciparum Dd2 parasites; 94,000 compounds, 2.3% hits; P. falciparum Dd2 growth, SYBR Green, 72 h; active compounds read low; AID 1159554; activity change, % at 10 µM; in the data active = activity change below about -80%; inconclusive = no clear call, values can overlap the other calls
IDH1 mut inh – inhibitors of human IDH1 R132H; O75874; inhibition, % at 10 µM; IDH1 R132H reductase, diaphorase/resazurin fluorescence, 60 min; 70,000 compounds, 0.18% hits; in the data active = inhibition above about 34%; inconclusive = no clear call, values can overlap the other calls; inactive = below about 11%;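 also: 0% = DMSO and 100% = no enzyme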
Target sequence (O75874 whole entry R132H): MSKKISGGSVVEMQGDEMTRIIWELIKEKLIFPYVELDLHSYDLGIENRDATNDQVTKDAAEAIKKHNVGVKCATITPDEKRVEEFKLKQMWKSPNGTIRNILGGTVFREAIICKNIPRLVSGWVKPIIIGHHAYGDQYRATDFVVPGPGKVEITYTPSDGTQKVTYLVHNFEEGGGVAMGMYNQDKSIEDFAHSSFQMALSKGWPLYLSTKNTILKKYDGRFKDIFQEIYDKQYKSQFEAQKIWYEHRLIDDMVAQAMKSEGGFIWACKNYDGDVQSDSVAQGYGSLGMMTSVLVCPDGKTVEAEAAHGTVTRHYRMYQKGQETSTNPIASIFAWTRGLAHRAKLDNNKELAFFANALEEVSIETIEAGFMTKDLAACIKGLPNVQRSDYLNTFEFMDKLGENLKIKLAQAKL
T cruzi growth-2 – inhibitors of T. cruzi proliferation | shares compounds with T cruzi growth-1 | T. cruzi beta-gal in NIH3T3, GalScreen luminescence, 90 h | inhibition, % at 8.35 µM | 5,600 compounds, 72% hits;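 active = mean replicate inhibition above about 95% and at least 55% of replicates individually reaching it, limit read from the data; inconclusive = only one of the two criteria is met; inactive = neither criterion is met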
T cruzi growth-3 – blocks T. cruzi growth in NIH3T3 host cells | shares compounds with T cruzi growth-1 | T. cruzi beta-gal in NIH3T3, GalScreen luminescence, 90 h | inhibition, % at 2.09 µM | 5,600 compounds, 21% hits;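 active = mean inhibition above about 95%, with at least 55% of replicates also reaching it, limit read from the data; inconclusive = meets just one of the two conditions; inactive = meets neither condition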;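 also: plate controls were neutral control median for no effect and positive control median for full effect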
3T3 cytotox – kills mouse NIH/3T3 fibroblasts; shares compounds with T cruzi growth-1; NIH/3T3 viability, CellTiter-Glo ATP luminescence, 90 h; cytotoxicity (signal decrease), % at 8.35 µM; 5,600 compounds, 14% hits; AID 651742;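 active = mean signal decrease across replicates above about 35% based on untreated-well scatter, with enough replicates individually passing, limit read from the data; inconclusive = no rule stated though some were filed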;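 also: 0% = median of neutral control wells and 100% = median of positive control wells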
NIH3T3 tox 2 – kills mouse NIH/3T3 fibroblasts; shares compounds with T cruzi growth-1; NIH/3T3 viability, CellTiter-Glo ATP luminescence, 90 h; inhibition, % at 24.9 µM; 5,600 compounds, 56% hits; AID 651744;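 active = mean loss of cell viability signal at or above a set limit, and enough replicates individually reaching it; inconclusive = meets only the mean limit or only the replicate share; inactive = meets neither condition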;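 also: 0% = median of neutral control wells and 100% = median of positive control wells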
Starred values were filed as active, the others as inactive; ? = inconclusive; . = not tested or not shown; ! = not active in a repeat.

SMILES	KDM4C inh	T cruzi growth-1	Pf Dd2 inh	IDH1 mut inh	T cruzi growth-2	T cruzi growth-3	3T3 cytotox	NIH3T3 tox 2
O=C1c2oc3ccccc3c(=O)c2C(c2cccc(Oc3ccccc3)c2)N1CCCO (stereo not given)	.	.	.	0	.	.	.	.
CCn1c(SCC(=O)Nc2cccc(C(F)(F)F)c2)nnc1-c1ccc(C)cc1	.	.	.	0	.	.	.	.
CCCC#Cc1ccc2c(c1)O[C@@H](CN(C)Cc1ccncc1)[C@H](C)CN([C@H](C)CO)S2(=O)=O	8	117*	-70	7	98*	102*	72*	105*
C[C@H](CO)N1C[C@H](C)[C@H](CN(C)C(=O)C2CCCCC2)Oc2cc(C3=CCCCC3)ccc2S1(=O)=O	-2	116*	-60	.	102*	86	21	107*
C[C@H]1CN([C@@H](C)CO)S(=O)(=O)c2ccc(C#CCN(C)C)cc2O[C@@H]1CN(C)Cc1ccccc1F	-1	110*	-76	0	107*	91	5	105*
C[C@H]1CN([C@@H](C)CO)S(=O)(=O)c2ccc(C3=CCCCC3)cc2O[C@@H]1CN(C)Cc1cncnc1	2	102*	-22	2	102*	63	55*	69*
O=C(Nc1ccc(F)cc1)N1CCCCN2[C@@H](CO)[C@@H](c3ccc(-c4ccncc4)cc3)[C@@H]2C1	-2	72	-17	.	.	.	.	.
C[C@@H]1CN([C@H](C)CO)C(=O)c2cccc(NC(=O)c3ccncc3)c2O[C@H]1CN(C)CC1CC1	1	48	-12	1	.	.	.	.
Cc1ccc(S(=O)(=O)N(C)C[C@H]2Oc3ncc(C#CCC(C)C)cc3C(=O)N([C@@H](C)CO)C[C@@H]2C)cc1	-1	124*	-47	0	110*	74	-5	93*
COc1ccc(S(=O)(=O)N(C)C[C@@H]2Oc3ncc(C#Cc4ccc(C(F)(F)F)cc4)cc3C(=O)N([C@H](C)CO)C[C@@H]2C)cc1	-6	16	-74	0	.	.	.	.
O=C(CSc1n[nH]c(-c2ccc(Cl)cc2)n1)Nc1cccc(F)c1	.	.	.	0	.	.	.	.
C[C@@H]1CCCCO[C@H](CN(C)Cc2ccc(C(F)(F)F)cc2)[C@H](C)CN([C@H](C)CO)C(=O)c2cc(NC(=O)c3ccncc3)ccc2O1	-1	109*	-30	.	106*	50	19	73*
Cc1ccccc1S(=O)(=O)N(C)C[C@H]1OCc2ccccc2-c2c(n(C)c3ccccc23)C(=O)N([C@H](C)CO)C[C@@H]1C	-4	?	-64	.	96*	56	-17	24*
CO[C@@H]1CN(C)C(=O)c2ccc(NC(=O)C3CCC3)cc2OC[C@H](C)N(CC2CCCCC2)C[C@@H]1C	2	3	-69	0	.	.	.	.
C[C@H]1CCCCO[C@H](CN(C)Cc2ccc3c(c2)OCO3)[C@@H](C)CN([C@@H](C)CO)C(=O)c2cc(NC(=O)NC3CCCCC3)ccc2O1	-1	100*	.	.	108*	51	18	102*
Cc1ccc(S(=O)(=O)Nc2ccc3c(c2)C(=O)N([C@@H](C)CO)C[C@@H](C)[C@H](CN(C)S(=O)(=O)c2ccc(F)cc2)OCCCC[C@H](C)O3)cc1	0	121*	-36	-1	110*	41	2	2
C/C=C/c1ccc2c(c1)O[C@@H](CN(C)C(=O)Nc1cccc(F)c1)[C@@H](C)CN([C@H](C)CO)S2(=O)=O	-1	66	-51	0	.	.	.	.
CCCC#Cc1ccc2c(c1)[C@@H]1[C@@H](CCN1S(=O)(=O)c1ccccc1F)[C@@H](CO)N2	-3	.	-64	.	.	.	.	.
C[C@@H]1CN([C@H](C)CO)S(=O)(=O)c2ccc(C#Cc3ccccc3)cc2O[C@H]1CN(C)C(=O)Nc1ccc2c(c1)OCO2	0	92*	-71	.	108*	96*!	16	32*
COc1ccc(S(=O)(=O)Nc2ccc3c(c2)C(=O)N([C@H](C)CO)C[C@H](C)[C@@H](CN(C)S(=O)(=O)c2ccc(C)cc2)OCCCC[C@@H](C)O3)cc1	0	.	-41	-2	.	.	.	.
CN1c2ccc(-c3cccc(C#N)c3)cc2[C@H]2[C@H](CCN2S(=O)(=O)c2ccccc2)[C@H]1CO	-3	101*	5	.	108*	82	19	26*
C[C@@H]1CN([C@H](C)CO)C(=O)c2cccc(NC(=O)NC3CCCCC3)c2O[C@@H]1CN(C)Cc1ccc(-c2ccccc2)cc1	-1	115*	-34	.	101*	67	6	?
COc1ccc(S(=O)(=O)N(C)C[C@H]2Oc3cc(C4=CCCC4)ccc3S(=O)(=O)N([C@H](C)CO)C[C@@H]2C)cc1	2	51	-66	-2	.	.	.	.
Cn1c(SCC(=O)Nc2cccc(C(F)(F)F)c2)nnc1-c1cc2cc(Cl)ccc2o1	.	.	.	0	.	.	.	.
O=C(Nc1ccc(S(=O)(=O)Nc2ccccn2)cc1)c1cccnc1	.	.	.	0	.	.	.	.
C[C@H](CO)N1C[C@H](C)[C@H](CN(C)S(=O)(=O)c2cccc(C#N)c2)OCc2ccccc2-c2c(n(C)c3ccccc23)C1=O	0	101*	-83*	-3	105*	42	-4	4

Screening data as filed in PubChem BioAssay.
